# In ChEMBL document CHEMBL4823246, “Fragment-like Chloroquinolineamines Activate the Orphan Nuclear Receptor Nurr1 and Elucidate Activation Mechanisms” (J Med Chem, 2021):
# Active and inactive are the calls of the source. No cut-off for these calls is given here.
# How the values were obtained:
# Format in all cases: cell-based
# [1] = target: T1, Nuclear receptor subfamily 4 group A member 2 (Homo sapiens, UniProt P43354); assay: Agonist activity at Gal4-fused human Nurr1 LBD expressed in HEK293T cells co-expressing firefly luciferase assessed as luciferase activity incubated for 12 to 14 hrs by hybrid reporter gene assay
# T1 sequence (P43354 whole entry, the tested form may be a part): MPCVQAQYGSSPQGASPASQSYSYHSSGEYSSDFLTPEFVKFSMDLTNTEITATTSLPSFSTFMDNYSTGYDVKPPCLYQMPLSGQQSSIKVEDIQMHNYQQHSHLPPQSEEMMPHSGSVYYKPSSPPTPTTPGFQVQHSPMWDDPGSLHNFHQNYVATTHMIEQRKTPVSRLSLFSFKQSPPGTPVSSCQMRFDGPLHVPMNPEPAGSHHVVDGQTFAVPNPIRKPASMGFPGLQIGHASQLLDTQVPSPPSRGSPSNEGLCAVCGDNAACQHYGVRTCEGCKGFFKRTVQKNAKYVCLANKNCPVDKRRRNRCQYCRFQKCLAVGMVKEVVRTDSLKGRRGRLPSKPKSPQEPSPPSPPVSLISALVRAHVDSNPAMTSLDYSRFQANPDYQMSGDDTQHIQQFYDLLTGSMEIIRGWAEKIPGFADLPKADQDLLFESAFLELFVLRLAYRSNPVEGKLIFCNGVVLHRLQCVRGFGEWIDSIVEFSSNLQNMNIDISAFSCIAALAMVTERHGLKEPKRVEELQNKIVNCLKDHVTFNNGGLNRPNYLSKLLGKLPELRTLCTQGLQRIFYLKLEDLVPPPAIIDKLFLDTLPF
# [2] = target: T1, Nuclear receptor subfamily 4 group A member 2; assay: Agonist activity at Gal4-fused human Nurr1 LBD expressed in HEK293T cells co-expressing firefly luciferase assessed as luciferase activity at 300 uM incubated for 12 to 14 hrs by hybrid reporter gene assay; conditions: time 12-14 hrs
# In short: (§1)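 HEK293T cells, seeded 3 × 10⁴/well the day before, were transiently transfected with a Gal4–human Nurr1 LBD hybrid receptor, a Gal4-responsive firefly luciferase reporter (pFR-Luc) and SV40-renilla luciferase. Five hours later cells received compound in Opti-MEM with 0.1% DMSO for 12−14 h, then a dual-luciferase read-out. Firefly/renilla ×1000 gave RLU; fold activation was taken vs DMSO. Duplicates, ≥3 independent runs; EC50/IC50 are mean SD.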
# [3] = target: T1, Nuclear receptor subfamily 4 group A member 2; assay: Inverse agonist activity at Gal4-fused human Nurr1 LBD expressed in HEK293T cells co-expressing firefly luciferase assessed as luciferase activity incubated for 12 to 14 hrs by hybrid reporter gene assay; in short: as §1
# [4] = target: T1, Nuclear receptor subfamily 4 group A member 2; assay: Agonist activity at Gal4-fused human Nurr1 LBD expressed in HEK293T cells co-expressing firefly luciferase assessed as luciferase activity at 10 uM incubated for 12 to 14 hrs by hybrid reporter gene assay; conditions: time 12-14 hrs; in short: as §1
# [5] = target: T1, Nuclear receptor subfamily 4 group A member 2; assay: Agonist activity at Gal4-fused human Nurr1 LBD expressed in HEK293T cells co-expressing firefly luciferase assessed as luciferase activity at 100 uM incubated for 12 to 14 hrs by hybrid reporter gene assay; conditions: time 12-14 hrs; in short: as §1
# [6] = target: T1, Nuclear receptor subfamily 4 group A member 2; assay: Agonist activity at Gal4-fused human Nurr1 LBD expressed in HEK293T cells co-expressing firefly luciferase assessed as luciferase activity at 30 uM incubated for 12 to 14 hrs by hybrid reporter gene assay; conditions: time 12-14 hrs; in short: as §1
# [7] = target: T1, Nuclear receptor subfamily 4 group A member 2; assay: Agonist activity at Gal4-fused human Nurr1 LBD expressed in HEK293T cells co-expressing firefly luciferase assessed as luciferase activity at 200 uM incubated for 12 to 14 hrs by hybrid reporter gene assay; conditions: time 12-14 hrs; in short: as §1
# [8] = target: T2, Retinoic acid receptor RXR-alpha (Homo sapiens) (UniProt P19793); assay: Agonist activity at full length human RxRalpha heterodimer response element DR5 expressed in HEK293T cells co-expressing firefly luciferase assessed as firefly luciferase activity up to 100 uM incubated for 12 to 14 hrs by hybrid reporter gene assay; conditions: filed as agonist, dose microM <=100, time 12-14 hrs
# T2 sequence (whole entry): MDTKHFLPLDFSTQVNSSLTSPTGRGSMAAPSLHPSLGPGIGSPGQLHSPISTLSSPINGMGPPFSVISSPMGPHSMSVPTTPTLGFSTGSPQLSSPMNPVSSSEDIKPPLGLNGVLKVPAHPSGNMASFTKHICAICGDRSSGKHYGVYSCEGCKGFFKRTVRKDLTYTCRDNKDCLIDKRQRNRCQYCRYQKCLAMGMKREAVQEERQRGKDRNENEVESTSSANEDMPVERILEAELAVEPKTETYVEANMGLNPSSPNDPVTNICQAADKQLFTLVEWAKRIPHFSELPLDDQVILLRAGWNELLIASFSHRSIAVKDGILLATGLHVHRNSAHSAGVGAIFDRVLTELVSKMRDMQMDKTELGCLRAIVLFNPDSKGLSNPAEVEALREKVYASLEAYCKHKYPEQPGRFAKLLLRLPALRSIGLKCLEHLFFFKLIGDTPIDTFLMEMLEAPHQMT
# In short: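 Full-length receptor assay in HEK293T cells transiently cotransfected with pFR-Luc-DR5 reporter, human Nurr1 (pcDNA3.1-hNurr1-NE), human RXR (pSG5-hRXR) and SV40-renilla. Five hours post-transfection, compound was added in Opti-MEM with 0.1% DMSO for 12−14 h, then a dual-luciferase read-out. Firefly/renilla ×1000 gave RLU, expressed as fold over DMSO control. Duplicates, ≥3 independent experiments.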
compound,measurement,setting,value
CCN(CC)Cc1cccc(Nc2ccnc3cc(Cl)ccc23)c1,EC50,[1],116 µM
Clc1ccc2c(Cl)ccnc2c1,Activity,[2],inactive
Clc1ccc2cccnc2c1,IC50,[3],89 µM
CCCCNc1cc(C)nc2c(Cl)cccc12,EC50,[1],12 µM
CC(CCCN(C)C)Nc1cccc2c(Cl)cccc12 (stereo not drawn),Activity,[4],inactive
O=C(O)CCCNc1ccnc2cc(Cl)ccc12,IC50,[3],132 µM
Nc1ccnc2c(Cl)cccc12,EC50,[1],49 µM
Cc1cc(N)c2ccc(Cl)cc2n1,EC50,[1],33 µM
O=C(OCC(O)CO)c1ccccc1Nc1ccnc2cc(Cl)ccc12 (stereo not drawn),Activity,[4],inactive
CCN(CC)Cc1cc(Nc2cc(C)nc3c(Cl)cccc23)ccc1O,Activity,[5],inactive
Cc1cc(NC(C)C)c2cccc(Cl)c2n1,EC50,[1],31 µM
Nc1ccnc2ccc(Cl)cc12,EC50,[1],117 µM
Nc1cc(Cl)cc2ncccc12,EC50,[1],19 µM
Nc1ccc2ccc(Cl)cc2n1,Activity,[5],inactive
Nc1ccc(Cl)c2ncccc12,Activity,[5],inactive
Clc1ccc2c(NCc3ccccc3)ccnc2c1,Activity,[4],inactive
Nc1ccnc2ccccc12,Activity,[2],inactive
Oc1ccc(Nc2ccnc3cc(Cl)ccc23)cc1,Activity,[6],inactive
Nc1cnc2cc(Cl)ccc2c1,Activity,[2],inactive
Nc1ccnc2cc(Cl)ccc12,EC50,[1],259 µM
Nc1ccnc2c(C(F)(F)F)cccc12,Activity,[2],inactive
Nc1ccnc2c(F)cccc12,Activity,[2],inactive
Nc1cncc2c(Cl)cccc12,Activity,[7],inactive
CC1CCC(Nc2ccnc3cc(Cl)ccc23)CC1 (stereo not drawn),Activity,[6],inactive
Cc1cc(N)c2cccc(Cl)c2n1,Activity,[8],Active
Nc1c(Cl)ccc2ncccc12,Activity,[5],inactive
CCN(CC)CCCC(C)Nc1cc(C)nc2c(Cl)cccc12 (stereo not drawn),Activity,[5],inactive
Cc1cc(NC(C)C(C)C)c2cccc(Cl)c2n1 (stereo not drawn),EC50,[1],17 µM
